From PubChem BioAssay come the findings set out here.

The nature of assay [1]: Her2 expression decrease, cell viability multiplex – SKBR3 breast tumor cells, AlphaScreen, ATP viability, primary screen (AID 461;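 active = Her2 level under about 52% in both replicate screens, with viability over 70% of control, limit read from the data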;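 for Her2 level: lower value means less Her2 protein in the cells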;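 for viability: percent of carrier control wells set as 100% viability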). Conditions: SKBR3 Her2 protein level, 18-24 h, measured here: SKBR3 viability, ATP luminescence, at 10 µM.
Assay [2] concerns the target Receptor tyrosine-protein kinase erbB-2 (Homo sapiens) (UniProt P04626). The description is as above. As to conditions: 18-24 h, at 10 µM, stronger effect = lower value.
Assay [3] is described as follows: reduced viability of SK-BR-3 breast cancer cells – cell-based, 24 h, human, pilot screen (AID 572;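 active = viability at or below 10% of carrier control in both of two separate runs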;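 note: compound exposure lasted between 18 and 24 h rather than exactly 24 h; 100% = carrier-treated control wells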). As to conditions: SK-BR-3 viability, CellTiter-Glo luminescence, at 10 µM, stronger effect = lower value. (In ATP-based viability assays light output follows the ATP content of the culture.)
The nature of assay [4]: HUVEC growth inhibition – cell-based, human, primary screen (AID 575;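 active = viability at or below 30% in both replicate assays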;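 note: 100% = median of untreated cell wells with 0.1% DMSO on each plate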). Conditions: HUVEC proliferation, CellTiter-Glo luminescence, 72 h; at 10 µM; stronger effect = lower value. Summed up:
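System: primary human umbilical vein endothelial cells; Quantity: 1250 endothelial cells in each well; Buffer or medium: supplemented EBM, 2% fetal bovine serum; Doses: one dose, 10 µM final, 0.1% DMSO; Incubation: 72 h compound incubation; Technique: ATP-based CellTiter-Glo luminescent read; Evaluation: percent of median DMSO-control luminescence; Controls: vehicle and MePR control wells.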

Assay [5] in a line: H69AR cell proliferation blockers – human, duplicate replicates, primary screen (AID 580;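 active = viability at or under a set limit in both replicates, limit being median viability minus 3 SD, cut at about 48% in these data, passing the limit was not always enough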;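 note: 100% = mean luminescence of untreated wells and 0% = no signal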). Conditions: H69AR lung tumor cells viability, ATP luminescence, 72 h; at 10 µM; stronger effect = lower value.
Assay [6] in a line: MRP1 drug-resistance reversers in H69AR cells – cell-based, doxorubicin co-treatment, pilot screen (AID 601;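 active = viability loss from added drug above about 55%, and viability with drug at most 40%, in both replicates, limit read from the data, passing the limit was not always enough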). As to conditions: CellTiter-Glo, 72 h, at 10 µM; for differential viability (reversal): stronger effect = higher value.
Assay [7] is described as follows: yeast transport mutant growth inhibition pilot in 384-well plates, post-Golgi transport modulator project (AID 636; in the data active = inhibition above about 31%). Conditions: absorbance 615 nm, about 18 h, stronger effect = higher value.
Assay [8] can be described thus: growth suppression of yeast trafficking mutant, preliminary HTS, modulators of trafficking downstream of Golgi apparatus project, 1536-format plate, OD 615 nm (AID 637). As to conditions: yeast transport mutant growth, absorbance 615 nm, 18 h; stronger effect = higher value.
Setting [9] is: H69AR cells + 2 uM doxorubicin, measured here: viability with 2 uM doxorubicin, stronger effect = lower value.
The mark [10] stands for this setting: H69AR cells, compound alone cytotoxicity.

Activity calls are given as the source filed them. Cut-off read from the data, not from the text of the source, unless noted: active = inhibition above about 30%; inactive = the rest.

Chain of Receptor tyrosine-protein kinase erbB-2 (Homo sapiens) (P04626 whole entry, looked up): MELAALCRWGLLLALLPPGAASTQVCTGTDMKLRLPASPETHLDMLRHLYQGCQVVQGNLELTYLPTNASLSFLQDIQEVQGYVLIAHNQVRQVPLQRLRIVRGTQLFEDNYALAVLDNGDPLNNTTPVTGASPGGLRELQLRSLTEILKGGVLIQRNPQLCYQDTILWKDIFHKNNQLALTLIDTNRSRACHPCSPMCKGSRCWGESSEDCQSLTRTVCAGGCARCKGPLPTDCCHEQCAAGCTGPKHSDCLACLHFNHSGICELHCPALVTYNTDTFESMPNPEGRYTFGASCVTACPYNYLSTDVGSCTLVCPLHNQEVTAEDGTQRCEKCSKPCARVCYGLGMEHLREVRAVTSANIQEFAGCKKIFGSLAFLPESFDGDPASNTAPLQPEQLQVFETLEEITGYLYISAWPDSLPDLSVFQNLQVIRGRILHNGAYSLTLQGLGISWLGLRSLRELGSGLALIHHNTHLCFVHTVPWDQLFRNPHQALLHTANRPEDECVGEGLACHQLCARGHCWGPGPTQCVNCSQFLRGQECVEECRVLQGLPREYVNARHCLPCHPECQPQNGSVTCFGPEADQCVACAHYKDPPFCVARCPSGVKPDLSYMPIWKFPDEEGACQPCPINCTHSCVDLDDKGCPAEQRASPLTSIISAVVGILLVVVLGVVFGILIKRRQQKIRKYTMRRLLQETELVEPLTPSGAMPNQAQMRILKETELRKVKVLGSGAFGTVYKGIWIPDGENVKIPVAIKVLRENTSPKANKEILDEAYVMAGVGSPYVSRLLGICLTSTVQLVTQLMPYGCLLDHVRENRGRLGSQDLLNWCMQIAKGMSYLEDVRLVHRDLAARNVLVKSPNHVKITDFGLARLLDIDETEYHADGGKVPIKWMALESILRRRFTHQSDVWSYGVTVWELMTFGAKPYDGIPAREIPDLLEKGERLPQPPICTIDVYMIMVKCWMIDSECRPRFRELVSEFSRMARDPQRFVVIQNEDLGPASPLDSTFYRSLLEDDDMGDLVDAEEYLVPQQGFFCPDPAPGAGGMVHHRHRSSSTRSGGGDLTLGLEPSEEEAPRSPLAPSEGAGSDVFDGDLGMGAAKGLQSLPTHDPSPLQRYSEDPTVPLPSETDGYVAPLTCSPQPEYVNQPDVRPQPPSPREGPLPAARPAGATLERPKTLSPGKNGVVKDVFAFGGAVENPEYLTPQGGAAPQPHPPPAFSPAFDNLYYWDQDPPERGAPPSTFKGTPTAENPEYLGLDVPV

Regarding `COc1ccc(S(=O)(=O)N2CN(Cc3ccco3)c3nc4ccccc4nc32)cc1`, the viability (as a rule, a read-out of living cells in per cent, often relative to untreated cells) in assay [1] is 101%; in assay [3] it was 101% (inactive); in assay [4] it was 99.2% (inactive); in assay [5] it was 102% (inactive); in assay [6] (setting [9]), 94.2%; in assay [6] (setting [10]), 102%. Further, in assay [2], the Her2 level was 84.5% (inactive). In addition, the differential viability (reversal) in assay [6] (H69AR cells + 2 uM doxorubicin) is 7.69% (inactive). The inhibition (in general, the relative decrease from the control value, in per cent) in assay [7] is 1.82% (inactive); in assay [8], 1.11% (inactive).
For `Cc1ccc(-c2nnn(CC(=O)N(Cc3cccs3)C(C(=O)NC(C)(C)C)c3ccc(C)o3)n2)o1` (stereo not given), the viability in assay [1] was 86.5%; in assay [3], 86.5% (inactive); in assay [4], 93.4% (inactive); in assay [5], 79% (inactive); in assay [6] (setting [9]), 75.7%; in assay [6] (setting [10]), 79%. Further, the Her2 level in assay [2] was 96.5% (inactive). The differential viability (reversal) in assay [6] (H69AR cells + 2 uM doxorubicin) was 3.37% (inactive). In addition, the inhibition is -0.77% (inactive) in assay [7] and -5.67% (inactive) in assay [8].
As to `COCn1c(COc2ccccc2)nc2ccccc21`, the viability in assay [1] is 86.5%; in assay [3] it was 86.5% (inactive); in assay [4] it was 107% (inactive); in assay [5] it was 82.6% (inactive); in assay [6] (setting [9]), 84.8%; in assay [6] (setting [10]), 82.6%. For the same compound, the Her2 level in assay [2] was 94% (inactive). Also, in assay [6] (H69AR cells + 2 uM doxorubicin), the differential viability (reversal) is -2.19% (inactive). Also, the results for the inhibition in assay [7] and in assay [8] were -9.32% (inactive) and -2.67% (inactive), respectively.
On to `CC1(C)CC(=O)C(C=NCCc2ccc(S(N)(=O)=O)cc2)=C(O)C1`, for which the viability is 116% in assay [1]; 116% (inactive) in assay [3]; 98.7% (inactive) in assay [4]; 88% (inactive) in assay [5]; 90% in assay [6] (setting [9]); 88% in assay [6] (setting [10]). Besides, in assay [2], the Her2 level was 95% (inactive). Moreover, the differential viability (reversal) in assay [6] (H69AR cells + 2 uM doxorubicin) is -2.06% (inactive). In addition, the inhibition in assay [7] was -6.13% (inactive); in assay [8] it was -2.3% (inactive).
With `O=C(NCc1ccccc1)N1CCn2c(nc3ccccc32)C1`, the viability was 93.5% in assay [1]; 93.5% (inactive) in assay [3]; 90.2% (inactive) in assay [4]; 92.9% (inactive) in assay [5]; 78.7% in assay [6] (setting [9]); 92.9% in assay [6] (setting [10]). In assay [2], the Her2 level is 91.5% (inactive). In assay [6] (H69AR cells + 2 uM doxorubicin), the differential viability (reversal) is 14.2% (inactive). In addition, the inhibition is -3.73% (inactive) in assay [7] and 1.15% (inactive) in assay [8].
`Cc1ccc(-n2c(Cn3cnc4ccccc43)nnc2SCC(=O)O)cc1`: the viability was 102% in assay [1]; 102% (inactive) in assay [3]; 94.3% (inactive) in assay [4]; 97.7% (inactive) in assay [5]; 92.3% in assay [6] (setting [9]); 97.7% in assay [6] (setting [10]). Also, the Her2 level in assay [2] is 108% (inactive). For the same compound, the differential viability (reversal) in assay [6] (H69AR cells + 2 uM doxorubicin) was 5.34% (inactive). The inhibition was -4.13% (inactive) in assay [7] and 24.3% (inactive) in assay [8].
In the case of `O=C(c1cccc(Cl)c1)N1CCN(Cc2ccncc2)CC1`, the viability in assay [1] is 92%; in assay [3], 92% (inactive); in assay [4] it was 96.2% (inactive); in assay [5] it was 105% (inactive); in assay [6] (setting [9]), 95.8%; in assay [6] (setting [10]) it was 105%. Also, the Her2 level in assay [2] was 96.5% (inactive). In addition, the differential viability (reversal) in assay [6] (H69AR cells + 2 uM doxorubicin) is 9.47% (inactive). Also, the values for the inhibition in assay [7] and in assay [8] were -0.27% (inactive) and 6.89% (inactive), respectively.
For the compound `COc1cccc(NC(=O)N2CCN(c3cccc(C)c3C)CC2)c1`, the viability in assay [1] is 102%; in assay [3], 102% (inactive); in assay [4] it was 68.5% (inactive); in assay [5], 82.8% (inactive); in assay [6] (setting [9]), 87.4%; in assay [6] (setting [10]), 82.8%. Besides, the Her2 level in assay [2] is 72.5% (inactive). The differential viability (reversal) in assay [6] (H69AR cells + 2 uM doxorubicin) is -4.58% (inactive). The inhibition in assay [7] was 1.82% (inactive); in assay [8], -3% (inactive).
As for `O=C(Cc1ccccc1)N1CCCC(c2nc(-c3cccs3)no2)C1` (stereo not given), the viability in assay [1] is 91.5%; in assay [3] it was 91.5% (inactive); in assay [4], 95.5% (inactive); in assay [5], 102% (inactive); in assay [6] (setting [9]), 85.7%; in assay [6] (setting [10]) it was 102%. Moreover, the Her2 level in assay [2] is 111% (inactive). Also, in assay [6] (H69AR cells + 2 uM doxorubicin), the differential viability (reversal) is 16.8% (inactive). Besides, the inhibition was -5.27% (inactive) in assay [7] and -3.61% (inactive) in assay [8].
As for `Cc1ccc(C)c(-n2c(CNC(=O)c3ccco3)nnc2SCC(=O)Nc2nnc(C)s2)c1`, the viability in assay [1] is 100%; in assay [3], 100% (inactive); in assay [4], 104% (inactive); in assay [5], 96.6% (inactive); in assay [6] (setting [9]), 90.7%; in assay [6] (setting [10]) it was 96.6%. Besides, in assay [2], the Her2 level was 94% (inactive). Besides, the differential viability (reversal) in assay [6] (H69AR cells + 2 uM doxorubicin) was 5.91% (inactive). The inhibition in assay [7] was -5.6% (inactive); in assay [8] it was 3.5% (inactive).
As to `O=C(Cn1ccc2ccccc2c1=O)Nc1ccc2c(c1)OCO2`, the viability in assay [1] is 104%; in assay [3], 104% (inactive); in assay [4], 95.7% (inactive); in assay [5] it was 107% (inactive); in assay [6] (setting [9]) it was 92.2%; in assay [6] (setting [10]), 107%. Moreover, in assay [2], the Her2 level was 95.5% (inactive). For the same compound, the differential viability (reversal) in assay [6] (H69AR cells + 2 uM doxorubicin) was 14.8% (inactive). In addition, the inhibition in assay [7] was 1.49% (inactive); in assay [8] it was -3.17% (inactive).
Regarding `CC(C)C(=O)Nc1ccc2c(c1)nc1n2CCSC1`, the viability is 104% in assay [1]; 104% (inactive) in assay [3]; 111% (inactive) in assay [4]; 95.4% (inactive) in assay [5]; 85% in assay [6] (setting [9]); 95.4% in assay [6] (setting [10]). Further, the Her2 level in assay [2] was 95% (inactive). In assay [6] (H69AR cells + 2 uM doxorubicin), the differential viability (reversal) was 10.4% (inactive). The values for the inhibition in assay [7] and in assay [8] were -0.78% (inactive) and -6.83% (inactive), respectively.
Turning to `CCc1ccccc1-n1c(SCC(=O)N2CCCC2)nnc1-c1ccccn1`, the viability was 106% in assay [1]; 106% (inactive) in assay [3]; 123% (inactive) in assay [4]; 95.3% (inactive) in assay [5]; 93.3% in assay [6] (setting [9]); 95.3% in assay [6] (setting [10]). The Her2 level in assay [2] is 99.5% (inactive). Moreover, the differential viability (reversal) in assay [6] (H69AR cells + 2 uM doxorubicin) was 1.95% (inactive). The inhibition is 1.92% (inactive) in assay [7] and -6.03% (inactive) in assay [8].
`O=C(Nc1cccc(C(F)(F)F)c1)c1cccnc1N1CCCC1`: the viability in assay [1] was 99%; in assay [3], 99% (inactive); in assay [4], 102% (inactive); in assay [5], 95% (inactive); in assay [6] (setting [9]) it was 102%; in assay [6] (setting [10]) it was 95%. Further, the Her2 level in assay [2] was 102% (inactive). For the same compound, in assay [6] (H69AR cells + 2 uM doxorubicin), the differential viability (reversal) is -6.8% (inactive). Further, the values for the inhibition in assay [7] and in assay [8] were -2% (inactive) and -1.29% (inactive), respectively.
`CC(=O)Nc1ccc(S(=O)(=O)Nc2nc3n(n2)C(c2ccccc2)CC(=O)N3)cc1` (stereo not given): the viability in assay [1] was 99.5%; in assay [3] it was 99.5% (inactive); in assay [4], 102% (inactive); in assay [5], 107% (inactive); in assay [6] (setting [9]) it was 99.9%; in assay [6] (setting [10]), 107%. The Her2 level in assay [2] is 83.5% (inactive). Further, the differential viability (reversal) in assay [6] (H69AR cells + 2 uM doxorubicin) is 6.67% (inactive). In addition, the inhibition was -7.7% (inactive) in assay [7] and -0.32% (inactive) in assay [8].
Take `COc1ccc(NC(=O)CCCN2C(=O)C3C4C=CC(C4)C3C2=O)c(OC)c1` (stereo not given): the viability in assay [1] is 110%; in assay [3], 110% (inactive); in assay [4], 82% (inactive); in assay [5], 102% (inactive); in assay [6] (setting [9]), 97.1%; in assay [6] (setting [10]), 102%. Besides, the Her2 level in assay [2] was 94% (inactive). Further, in assay [6] (H69AR cells + 2 uM doxorubicin), the differential viability (reversal) is 5.03% (inactive). In addition, the inhibition in assay [7] was -5% (inactive); in assay [8] it was -5.09% (inactive).
